In article PMC4556268 (Biochemistry, 2008):
Like-named read-outs stand apart in the source and are kept apart here. Each block holds one molecule with its values, some of them ahead of it.

Columns and labels:
RhoGDIα [1] = molecular target: T1, RhoGDIα (Homo sapiens, UniProt P52565); format: binding
T1 sequence (P52565 1-204): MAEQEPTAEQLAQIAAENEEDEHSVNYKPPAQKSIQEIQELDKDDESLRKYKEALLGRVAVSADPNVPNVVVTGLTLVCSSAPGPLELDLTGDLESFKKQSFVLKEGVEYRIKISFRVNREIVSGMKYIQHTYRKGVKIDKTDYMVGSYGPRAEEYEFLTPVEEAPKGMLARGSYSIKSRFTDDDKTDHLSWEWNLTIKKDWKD
How it was run: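 For n-alkanols, halothane was equilibrated first, then alkanol titrated from stocks while emission at 330 nm was tracked; buffer-only additions controlled for halothane evaporation. For AGGC (0–300 µM), 30 min preincubation ±1 mM halothane in gas-tight syringes, then dilution into cuvette. Recovery […] fitted by Hill-type equation (EC50, Fmax, h).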

RhoGDIα–Cdc42 complex = molecular target: T2, RhoGDIα–Cdc42 complex (Homo sapiens, UniProt P52565); format: biochemical; settings: for effect on association of Cdc42 with membranes (Req,Cdc42) / Cdc42–RhoGDIα Dissociation h: with EDTA and GMPPNP; for Cdc42–RhoGDIα Dissociation h: fit to Eq. 6
T2 sequence (P52565 1-204): T1 sequence (P52565 1-204)
How it was run: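 SPR on L1 chip at 25°C. Running buffer 10 mM HEPES pH 7.4, 150 mM NaCl. Surface cleaned with 10 mM CHAPS; POPC/POPS (4:1) 100 nm LUV captured at 5 µL/min for 15 min; conditioned with 10 mM glycine pH 1.5 and 10 mM NaOH. RhoGDIα–Cdc42 complex typically 0.5 µM in Buffer A with 50 µM GMPPNP and n-alkanol. 14.3 mM EDTA initiated exchange and dissociation. Req from first-order fits versus complex concentration.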

RhoGDIα [2] = molecular target: T1, RhoGDIα; experiment: Photo-affinity labeling of RhoGDIα with azialcohols, LC-MSMS; format: binding
RhoGDIα [3] = molecular target: T1, RhoGDIα; format: binding; remark: listed apart in the source
How it was run: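 RhoGDIα at 500 nM in 2.8 mL Buffer B (pH 7.5 Tris) in screw-top sealed cuvette with minimal headspace; halothane 0–800 µM; 60 min at room temperature. Steady-state tryptophan emission spectra, excitation 295 nm. Quenching taken as FQ/F0, averaging >10 points at the emission maximum. Fitted to Eq. 1 for Kd, h and maximal quenching.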

Cdc42 = Cdc42 (Homo sapiens, UniProt P60953); settings: 50 mM (results not shown)
Chain of Cdc42 (P60953 whole entry): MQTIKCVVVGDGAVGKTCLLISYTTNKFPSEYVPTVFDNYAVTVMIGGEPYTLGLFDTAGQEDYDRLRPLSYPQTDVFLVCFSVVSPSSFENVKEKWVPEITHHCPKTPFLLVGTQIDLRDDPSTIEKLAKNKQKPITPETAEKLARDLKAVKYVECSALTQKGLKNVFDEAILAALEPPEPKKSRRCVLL

[4] = read-out: Halothane Binding EC50, 0.2 mM halothane, RhoGDIα 500 nM, fit to Eq. 2
[5] = read-out: Halothane Binding KI, 0.2 mM halothane, calculated using Eq. 3

SMILES: CC(=O)N[C@@H](CSC/C=C(\C)CC/C=C(\C)CC/C=C(\C)CCC=C(C)C)C(=O)O [AGGC, N-acetyl geranylgeranyl cysteine]
effect on RhoGDIα tryptophan fluorescence in the absence of halothane (RhoGDIα [1]; control without halothane (results not shown)): unaffected
Ki (RhoGDIα [1]; read-out: KI for the displacement of halothane, from EC50 by Eq. 3): 0.01 mM

SMILES: CC1(CCO)N=N1 [3-azibutanol]
Lowest 3-azialcohol concentration where photoincorporation was detected (RhoGDIα [2]; AGGC +): 100 µM
Residue photolabeled / photolabeled peptide (RhoGDIα [2]; AGGC –): Photolabeled peptide not detected

SMILES: FC(F)(F)C(Cl)Br (stereo not shown) [halothane, 2-bromo-2-chloro-1,1,1-trifluoroethane]
Kd (RhoGDIα [3]): 0.147 ± 0.007 mM
blue shift in the emission maxima (RhoGDIα [3]; dose dependent, halothane 0–800 µM): ~ 2 nm
Hill coefficient h for halothane binding (RhoGDIα [3]; fit to Eq. 1): 0.91±0.2
plateau tryptophan fluorescence intensity, of the original signal (RhoGDIα [3]; halothane 0–800 µM): ~ 30%

SMILES: CCCCCC1(CCO)N=N1 [3-azioctanol]
Lowest 3-azialcohol concentration where photoincorporation was detected (RhoGDIα [2]; AGGC +): 10 µM
Lowest 3-azialcohol concentration where photoincorporation was detected (RhoGDIα [2]; AGGC –): 10 µM
photolabeling of E193 (RhoGDIα [2]; at levels up to 1 mM): not photolabeled

The next lines start with results.

Halothane Binding Fmax (RhoGDIα [1]; 0.2 mM halothane, fit to Eq. 2): 40 ± 9
Halothane Binding h (RhoGDIα [1]; 0.2 mM halothane, fit to Eq. 2): 1.2 ± 0.2
EC50 (RhoGDIα [1]; [4]): 48 ± 4.5 mM
Ki (RhoGDIα [1]; [5]): 20 ± 2 mM
SMILES: CCCO [n=3]

effect on association of Cdc42 with membranes (Req,Cdc42) (RhoGDIα–Cdc42 complex): unaffected
SMILES: CCCCCCO [n-hexanol]
effect on halothane-induced tryptophan quenching (RhoGDIα [1]; 0.2 mM halothane): did not reach saturation within the concentration range used

Halothane Binding h (RhoGDIα [1]; 0.2 mM halothane, fit to Eq. 2): 1.4 ± 0.4
EC50 (RhoGDIα [1]; [4]): 100 ± 58 mM
Ki (RhoGDIα [1]; [5]): 42 ± 24 mM
Cdc42–RhoGDIα Dissociation h (RhoGDIα–Cdc42 complex): 1.2 ± 0.2
SMILES: CCO [n=2, ethanol]

effect on halothane-induced tryptophan quenching (RhoGDIα [1]; 0.2 mM halothane): negligible effects
effect on association of Cdc42 with membranes (Req,Cdc42) (RhoGDIα–Cdc42 complex): unaffected
SMILES: CCCCCCCO [n-heptanol]

Fmax for displacement of halothane (RhoGDIα [1]; 0.1 mM halothane): 0.55 ± 0.06
h for displacement of halothane (RhoGDIα [1]; 0.1 mM halothane): 1.0 ± 0.4
Fmax for displacement of halothane (RhoGDIα [1]; 0.2 mM halothane): 0.59 ± 0.04
h for displacement of halothane (RhoGDIα [1]; 0.2 mM halothane): 1.1 ± 0.2
Halothane Binding Fmax (RhoGDIα [1]; 0.2 mM halothane, fit to Eq. 2): 51 ± 4
Halothane Binding h (RhoGDIα [1]; 0.2 mM halothane, fit to Eq. 2): 1.1 ± 0.1
Fmax for displacement of halothane (RhoGDIα [1]; 0.5 mM halothane): 0.59 ± 0.05
h for displacement of halothane (RhoGDIα [1]; 0.5 mM halothane): 1.0 ± 0.1
Fmax for displacement of halothane (RhoGDIα [1]; 1.0 mM halothane): 0.65 ± 0.08
h for displacement of halothane (RhoGDIα [1]; 1.0 mM halothane): 1.2 ± 0.2
Hill coefficient h (RhoGDIα [1]; independent of halothane concentration or chain length): ~ 1
EC50 (RhoGDIα [1]; read-out: EC50 for displacement of halothane, 0.1 mM halothane): 3 ± 1 mM
EC50 (RhoGDIα [1]; read-out: EC50 for displacement of halothane, 0.2 mM halothane): 11 ± 3 mM
EC50 (RhoGDIα [1]; read-out: EC50 for displacement of halothane, 0.5 mM halothane): 22 ± 5 mM
EC50 (RhoGDIα [1]; read-out: EC50 for displacement of halothane, 1.0 mM halothane): 52 ± 8 mM
EC50 (RhoGDIα [1]; [4]): 10 ± 3 mM
Ki (RhoGDIα [1]; [5]): 4.2 ± 1.2 mM
effect on association of Cdc42 with membranes (RhoGDIα–Cdc42 complex; in the absence of EDTA and GMPPNP): negligible effects
Cdc42–RhoGDIα Dissociation h (RhoGDIα–Cdc42 complex): 1.5 ± 0.3
SMILES: CCCCO [n=4, n-butanol]
effect on rate and extent of exchange of MANT-GDP for GDP (Cdc42): neither the rate nor the extent of exchange of MANT-GDP for GDP were affected
